Assay results reported in ChEMBL document CHEMBL5303300, “EUbOPEN Chemogenomics Library - Multiplex” (2023).
“And” between values parts separate entries of the source, which are not always exact repeats. Equal values may be shown once.

Tested on: Fibroblast
Assay: Multiplex assay against human fibroblast
Format: toxicity, cell-based
Settings: number of replicates 2
Outline: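 At seeding, live cells were stained with Hoechst33342, BioTracker Green Microtubule Cytoskeleton Dye, MitoTracker Red and Annexin V Alexa Fluor 680. After compound addition they were imaged on a CQ1 microscope at 37°C and 5% CO2, and CellPathfinder machine-learning gating sorted them into Hoechst high-intensity objects or normal cells, with normal cells further split into healthy, pyknosed or fragmented nuclei and pyknosed cells into mitotic or apoptotic. Tubulin, mitochondrial-mass and membrane-permeability phenotypes are given as per cents of cells with healthy nuclei.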

[1] = 12 h, 1 µM, compound concentration 1 uM
[2] = 12 h, 10 µM, compound concentration 10 uM
[3] = 24 h, 1 µM, compound concentration 1 uM
[4] = 24 h, 10 µM, compound concentration 10 uM
[5] = 48 h, 1 µM, compound concentration 1 uM
[6] = 48 h, 10 µM, compound concentration 10 uM

## CC(C)S(=O)(=O)c1ccccc1Nc1nc(N[C@@H]2CCCN(CCCCCCCNC(=O)COc3cccc4c3C(=O)N(C3CCC(=O)NC3=O)C4=O)C2)ncc1Cl (stereo not given in full)
[1]
  Population Apoptotic (%): 55% and 64%
  Population Fragmented Nuclei (%): 12% and 11%
  Population Healthy Nuclei (%): 50%
  Population Hoechst High Intensity Objects (%): 0%
  Population Membrane Permeable-Phenotype (%): 15% and 11%
  Population Mitochondria Different-Phenotype (%): 4% and 2%
  Population Mitotic Cells (%): 44% and 35%
  Population Normal (%): 100%
  Population Pyknosed Nuclei (%): 37% and 38%
  Population Tubulin-Different-Phenotype (%): 40% and 37%
  Total Cell Count: 181 and 196
[2]
  Population Apoptotic (%): 65% and 48%
  Population Fragmented Nuclei (%): 12% and 16%
  Population Healthy Nuclei (%): 42% and 33%
  Population Hoechst High Intensity Objects (%): 0% and 1%
  Population Membrane Permeable-Phenotype (%): 56% and 36%
  Population Mitochondria Different-Phenotype (%): 22% and 30%
  Population Mitotic Cells (%): 34% and 52%
  Population Normal (%): 99% and 98%
  Population Pyknosed Nuclei (%): 44% and 49%
  Population Tubulin-Different-Phenotype (%): 72% and 32%
  Total Cell Count: 231 and 205
[3]
  Population Apoptotic (%): 68% and 83%
  Population Fragmented Nuclei (%): 10%
  Population Healthy Nuclei (%): 51%
  Population Hoechst High Intensity Objects (%): 0%
  Population Membrane Permeable-Phenotype (%): 7% and 4%
  Population Mitochondria Different-Phenotype (%): 9% and 4%
  Population Mitotic Cells (%): 31% and 16%
  Population Normal (%): 99% and 100%
  Population Pyknosed Nuclei (%): 37%
  Population Tubulin-Different-Phenotype (%): 27% and 15%
  Total Cell Count: 171 and 175
[4]
  Population Apoptotic (%): 74% and 79%
  Population Fragmented Nuclei (%): 13% and 14%
  Population Healthy Nuclei (%): 32% and 33%
  Population Hoechst High Intensity Objects (%): 1%
  Population Membrane Permeable-Phenotype (%): 32% and 19%
  Population Mitochondria Different-Phenotype (%): 36% and 39%
  Population Mitotic Cells (%): 26% and 20%
  Population Normal (%): 98%
  Population Pyknosed Nuclei (%): 53% and 51%
  Population Tubulin-Different-Phenotype (%): 68% and 75%
  Total Cell Count: 188 and 232
[5]
  Population Apoptotic (%): 63% and 73%
  Population Fragmented Nuclei (%): 15% and 12%
  Population Healthy Nuclei (%): 44% and 43%
  Population Hoechst High Intensity Objects (%): 0%
  Population Membrane Permeable-Phenotype (%): 18% and 9%
  Population Mitochondria Different-Phenotype (%): 5% and 8%
  Population Mitotic Cells (%): 36% and 26%
  Population Normal (%): 99% and 100%
  Population Pyknosed Nuclei (%): 40% and 43%
  Population Tubulin-Different-Phenotype (%): 31% and 36%
  Total Cell Count: 173 and 163
[6]
  Population Apoptotic (%): 79% and 83%
  Population Fragmented Nuclei (%): 17% and 13%
  Population Healthy Nuclei (%): 36% and 32%
  Population Hoechst High Intensity Objects (%): 2% and 0%
  Population Membrane Permeable-Phenotype (%): 36% and 34%
  Population Mitochondria Different-Phenotype (%): 14% and 22%
  Population Mitotic Cells (%): 20% and 16%
  Population Normal (%): 97% and 99%
  Population Pyknosed Nuclei (%): 46% and 53%
  Population Tubulin-Different-Phenotype (%): 73% and 60%
  Total Cell Count: 196 and 232

## CNS(=O)(=O)c1ccc(N(C)C)c(Nc2ncnc3cc(OC)c(OC)cc23)c1
[1]
  Population Apoptotic (%): 40% and 34%
  Population Fragmented Nuclei (%): 11% and 10%
  Population Healthy Nuclei (%): 55% and 63%
  Population Hoechst High Intensity Objects (%): 0%
  Population Membrane Permeable-Phenotype (%): 4% and 6%
  Population Mitochondria Different-Phenotype (%): 0%
  Population Mitotic Cells (%): 60% and 65%
  Population Normal (%): 100%
  Population Pyknosed Nuclei (%): 33% and 26%
  Population Tubulin-Different-Phenotype (%): 9% and 6%
  Total Cell Count: 136 and 169
[2]
  Population Apoptotic (%): 41% and 28%
  Population Fragmented Nuclei (%): 13% and 8%
  Population Healthy Nuclei (%): 61% and 67%
  Population Hoechst High Intensity Objects (%): 0%
  Population Membrane Permeable-Phenotype (%): 4% and 6%
  Population Mitochondria Different-Phenotype (%): 1%
  Population Mitotic Cells (%): 58% and 71%
  Population Normal (%): 99% and 100%
  Population Pyknosed Nuclei (%): 24% and 23%
  Population Tubulin-Different-Phenotype (%): 22% and 16%
  Total Cell Count: 206 and 246
[3]
  Population Apoptotic (%): 37% and 46%
  Population Fragmented Nuclei (%): 11% and 13%
  Population Healthy Nuclei (%): 54% and 60%
  Population Hoechst High Intensity Objects (%): 0%
  Population Membrane Permeable-Phenotype (%): 2% and 8%
  Population Mitochondria Different-Phenotype (%): 0% and 2%
  Population Mitotic Cells (%): 62% and 53%
  Population Normal (%): 99%
  Population Pyknosed Nuclei (%): 33% and 25%
  Population Tubulin-Different-Phenotype (%): 8% and 10%
  Total Cell Count: 136 and 162
[4]
  Population Apoptotic (%): 56% and 43%
  Population Fragmented Nuclei (%): 11% and 10%
  Population Healthy Nuclei (%): 66% and 71%
  Population Hoechst High Intensity Objects (%): 0%
  Population Membrane Permeable-Phenotype (%): 7% and 2%
  Population Mitochondria Different-Phenotype (%): 2%
  Population Mitotic Cells (%): 43% and 56%
  Population Normal (%): 100% and 99%
  Population Pyknosed Nuclei (%): 22% and 17%
  Population Tubulin-Different-Phenotype (%): 20% and 12%
  Total Cell Count: 207 and 220
[5]
  Population Apoptotic (%): 53% and 68%
  Population Fragmented Nuclei (%): 20% and 18%
  Population Healthy Nuclei (%): 59% and 65%
  Population Hoechst High Intensity Objects (%): 0%
  Population Membrane Permeable-Phenotype (%): 10% and 7%
  Population Mitochondria Different-Phenotype (%): 1%
  Population Mitotic Cells (%): 46% and 31%
  Population Normal (%): 99% and 100%
  Population Pyknosed Nuclei (%): 19% and 15%
  Population Tubulin-Different-Phenotype (%): 15% and 8%
  Total Cell Count: 154 and 185
[6]
  Population Apoptotic (%): 62% and 75%
  Population Fragmented Nuclei (%): 17% and 14%
  Population Healthy Nuclei (%): 68% and 78%
  Population Hoechst High Intensity Objects (%): 0%
  Population Membrane Permeable-Phenotype (%): 6% and 3%
  Population Mitochondria Different-Phenotype (%): 2% and 3%
  Population Mitotic Cells (%): 37% and 25%
  Population Normal (%): 99% and 100%
  Population Pyknosed Nuclei (%): 14% and 7%
  Population Tubulin-Different-Phenotype (%): 12% and 11%
  Total Cell Count: 193 and 207

## C=CC(=O)Nc1cccc(C)c1Nc1ncc2cc(-c3c(Cl)c(OC)cc(OC)c3Cl)ccc2n1
[1]
  Population Apoptotic (%): 30% and 35%
  Population Fragmented Nuclei (%): 11% and 9%
  Population Healthy Nuclei (%): 73% and 66%
  Population Hoechst High Intensity Objects (%): 0%
  Population Membrane Permeable-Phenotype (%): 4%
  Population Mitochondria Different-Phenotype (%): 0% and 1%
  Population Mitotic Cells (%): 69% and 64%
  Population Normal (%): 100% and 99%
  Population Pyknosed Nuclei (%): 14% and 23%
  Population Tubulin-Different-Phenotype (%): 12% and 9%
  Total Cell Count: 248 and 242
[2]
  Population Apoptotic (%): 60% and 47%
  Population Fragmented Nuclei (%): 35% and 15%
  Population Healthy Nuclei (%): 40% and 60%
  Population Membrane Permeable-Phenotype (%): 0% and 8%
  Population Mitochondria Different-Phenotype (%): 1% and 4%
  Population Mitotic Cells (%): 40% and 52%
  Population Normal (%): 71% and 100%
  Population Pyknosed Nuclei (%): 24% and 23%
  Population Tubulin-Different-Phenotype (%): 17% and 21%
  Total Cell Count: 202 and 201
[3]
  Population Apoptotic (%): 48% and 60%
  Population Fragmented Nuclei (%): 10% and 9%
  Population Healthy Nuclei (%): 71%
  Population Hoechst High Intensity Objects (%): 0%
  Population Membrane Permeable-Phenotype (%): 3% and 5%
  Population Mitochondria Different-Phenotype (%): 1%
  Population Mitotic Cells (%): 51% and 40%
  Population Normal (%): 99%
  Population Pyknosed Nuclei (%): 17% and 19%
  Population Tubulin-Different-Phenotype (%): 8% and 9%
  Total Cell Count: 245 and 232
[4]
  Population Apoptotic (%): 71% and 63%
  Population Fragmented Nuclei (%): 38% and 17%
  Population Healthy Nuclei (%): 41% and 63%
  Population Membrane Permeable-Phenotype (%): 0% and 1%
  Population Mitochondria Different-Phenotype (%): 0% and 9%
  Population Mitotic Cells (%): 28% and 36%
  Population Normal (%): 60% and 100%
  Population Pyknosed Nuclei (%): 20% and 19%
  Population Tubulin-Different-Phenotype (%): 7% and 20%
  Total Cell Count: 283 and 188
[5]
  Population Apoptotic (%): 61% and 67%
  Population Fragmented Nuclei (%): 12%
  Population Healthy Nuclei (%): 73%
  Population Hoechst High Intensity Objects (%): 0%
  Population Membrane Permeable-Phenotype (%): 3% and 5%
  Population Mitochondria Different-Phenotype (%): 1% and 0%
  Population Mitotic Cells (%): 38% and 32%
  Population Normal (%): 100%
  Population Pyknosed Nuclei (%): 13% and 14%
  Population Tubulin-Different-Phenotype (%): 6% and 14%
  Total Cell Count: 243 and 214
[6]
  Population Apoptotic (%): 83%
  Population Fragmented Nuclei (%): 40% and 15%
  Population Healthy Nuclei (%): 40% and 71%
  Population Membrane Permeable-Phenotype (%): 1% and 4%
  Population Mitochondria Different-Phenotype (%): 4%
  Population Mitotic Cells (%): 16%
  Population Normal (%): 52% and 100%
  Population Pyknosed Nuclei (%): 18% and 12%
  Population Tubulin-Different-Phenotype (%): 10% and 11%
  Total Cell Count: 309 and 189
